# Screening data from PubChem BioAssay.
# E-sel inducer – E-selectin induction in HUVECs, primary screen, imaging, HUVEC, immunofluorescence imaging, single point; actives 0.37% (n = 260,000); normalized: neutral wells 0, TNF-alpha wells 100; activation, % at 7.58 µM; P16581;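 active = mean E-selectin-positive cell signal at least 10% of the positive control, reached in at least 60% of replicates, without over 20% cell loss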
# Target sequence (P16581 whole entry, looked up): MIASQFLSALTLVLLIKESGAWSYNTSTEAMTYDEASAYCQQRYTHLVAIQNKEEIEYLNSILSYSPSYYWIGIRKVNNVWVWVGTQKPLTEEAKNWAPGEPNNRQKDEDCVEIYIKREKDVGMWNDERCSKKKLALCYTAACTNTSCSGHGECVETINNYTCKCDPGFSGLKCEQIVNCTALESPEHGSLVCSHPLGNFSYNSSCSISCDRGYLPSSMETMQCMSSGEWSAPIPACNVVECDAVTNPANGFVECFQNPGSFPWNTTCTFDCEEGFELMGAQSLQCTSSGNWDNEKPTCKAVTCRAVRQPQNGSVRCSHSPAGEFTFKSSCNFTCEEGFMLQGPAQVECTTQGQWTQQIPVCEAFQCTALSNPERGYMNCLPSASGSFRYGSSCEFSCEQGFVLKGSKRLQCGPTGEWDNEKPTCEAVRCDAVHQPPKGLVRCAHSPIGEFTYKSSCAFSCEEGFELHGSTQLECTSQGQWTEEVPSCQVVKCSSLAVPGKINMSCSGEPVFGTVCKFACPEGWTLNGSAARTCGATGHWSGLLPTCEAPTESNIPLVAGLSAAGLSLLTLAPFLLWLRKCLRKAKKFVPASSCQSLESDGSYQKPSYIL
#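 Read-out: % PE-positive cells | Test system: HUVEC | Doses: One compound dose added by pin transfer | Buffer or medium: EGM-2 over gelatin coat | Signal: Immunofluorescence imaging | Benchmarks: TNF-alpha, DMSO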
# Active calls of the source: *. Shown is part of a subset that was picked to be rich in hits.
SMILES,E-sel inducer
CCCC(=O)Nc1ccc2c(c1)C(=O)N(C)[C@@H]1CC[C@H](CC(=O)NCc3ccccc3Cl)O[C@@H]1CO2,0
C[C@@H](NC(=O)C[C@H]1C=C[C@H](NC(=O)C2CC2)[C@H](CO)O1)c1ccccc1,0
COc1ccc(S(=O)(=O)N(C)C[C@H]2Oc3ccc(NC(=O)Cc4ccccc4)cc3CC(=O)N([C@H](C)CO)C[C@@H]2C)cc1,0
Cc1cc(/C=C(/C#N)C(=O)O)c(C)n1-c1cccc2ccccc12,0
Cc1cccc(S(=O)(=O)N2C[C@H](O)COC[C@@H]3O[C@@H](CC(=O)NCCCN4CCOCC4)CC[C@H]32)c1,0
Cc1ccc(N2C(=O)[C@@H]3C(c4cccnc4)=NO[C@@H]3C2=O)c(C)c1,31*
COCC(=O)Nc1ccc2c(c1)C(=O)N(C)C[C@@H](OC)[C@@H](C)CN[C@H](C)CO2,0
CC(C)CC#Cc1cnc2c(c1)C(=O)N([C@H](C)CO)C[C@H](C)[C@@H](CN(C)Cc1cncnc1)O2,0
CO[C@@H]1CC[C@H]2CCN(C)C(=O)C[C@H](c3ccccc3)CN(C)C(=O)c3cc(C#N)ccc3OC[C@@H]1O2,0
CCN1[C@H](C(=O)OC)[C@@H](CO)[C@@H]2Cn3c(ccc(-c4cccc(OC)c4)c3=O)[C@@H]21,0
C[C@@H]1CCCCO[C@@H](CN(C)C)[C@H](C)CN([C@H](C)CO)C(=O)c2cc(NS(=O)(=O)c3ccc(Cl)cc3)ccc2O1,0
C[C@H]1CN([C@@H](C)CO)C(=O)c2cccc(NS(C)(=O)=O)c2O[C@@H]1CN(C)C(=O)Nc1ccccc1,-14
C[C@@H]1CCCCO[C@@H](CN(C)S(=O)(=O)c2ccccc2)[C@@H](C)CN([C@H](C)CO)C(=O)c2cc(NC(=O)C3CCCCC3)ccc2O1,0
C[C@H]1CN([C@@H](C)CO)C(=O)Cc2cc(NC(=O)Nc3ccc(F)cc3)ccc2O[C@@H]1CN(C)S(=O)(=O)c1cn(C)cn1,-16
C[C@@H]1CN([C@H](C)CO)C(=O)c2cc(N(C)C)ccc2O[C@H]1CN(C)S(=O)(=O)c1cn(C)cn1,63*
O=C(Nc1cccc(Cl)c1)N[C@@H]1CC[C@@H](CCNC(=O)C2CCCCC2)O[C@@H]1CO,0
C[C@@H]1CN([C@@H](C)CO)C(=O)c2cc(C#CCc3ccccc3)cnc2O[C@H]1CN(C)C(=O)C1CC1,0
Cc1cc(C(=O)Nc2c(C)cccc2C)n(-c2ccccc2)n1,0
CCOc1cccc(-c2cc(N3CCN(CCO)CC3)n3nccc3n2)c1,2
COc1ccc(/C=N/n2c(C)nc3ccccc3c2=O)cc1OC,0
CNC[C@@H]1Oc2ccc(NS(=O)(=O)c3ccc(F)cc3)cc2CC(=O)N([C@H](C)CO)C[C@H]1C,-2
Cc1noc(C)c1S(=O)(=O)Nc1ccc2c(c1)CC(=O)N([C@@H](C)CO)C[C@@H](C)[C@@H](CN(C)C(=O)Nc1ccccc1)O2,0
C[C@H]1CN([C@@H](C)CO)C(=O)c2cc(-c3cccnc3)cnc2O[C@H]1CN(C)C(=O)Nc1ccc(C(F)(F)F)cc1,0
Cc1ccc(S(=O)(=O)N(C)C[C@H]2Oc3cc(C#Cc4ccncc4)ccc3S(=O)(=O)N([C@H](C)CO)C[C@@H]2C)cc1,0
Cc1ccc(C(=O)Nc2nnc(S(=O)(=O)N3CCCCCC3)s2)cc1,0
SMILES,E-sel inducer
Cc1nc2cc(NC(=O)NCCCO)ccc2o1,0
N#Cc1ccc(Nc2nc(-c3ccccc3)cs2)cc1,-1
CCC(=O)N(C)C[C@@H]1Oc2ncc(-c3ccccc3OC)cc2C(=O)N([C@@H](C)CO)C[C@H]1C,-1
C[C@H](CO)N1C[C@H](C)[C@@H](CN(C)Cc2ccc(C(F)(F)F)cc2)Oc2ccc(NC(=O)CCCN(C)C)cc2C1=O,-6
O=C(COC(=O)c1ccccc1NCCO)NNC(=O)c1cccs1,428*
C[C@@H]1CN([C@@H](C)CO)C(=O)c2cccc(NC(=O)CCCCCC(=O)Nc3ccccc3N)c2O[C@@H]1CN(C)C(=O)Nc1cccc2ccccc12,-10
CCC(=O)N1C[C@H](O)COC[C@@H]2O[C@H](CC(=O)NCC3CCCCC3)CC[C@H]21,0
CCOc1ccc(CCNS(=O)(=O)c2ccc3c(c2)NC(=O)CO3)cc1OCC,0
COc1cccc(CNC(=O)c2cc3c(cc2Cl)N2CCCCCC2=NS3(=O)=O)c1,100*
O=C1Nc2ccccc2C1Cc1ccc(OC(F)(F)F)cc1 (configuration not stated),0
COc1ccc2c3c(n(C)c2c1)[C@@H](CO)N(C(=O)Nc1ccccc1F)CC31CN(C(=O)c2ccccc2)C1,0
CCCCc1c(C)nc2c(OC)cccc2c1SCCC(=O)O,0
CCn1c(=O)c2cc(C(=O)NCCCOC)sc2c2ccccc21,53*
C[C@@H]1CN([C@H](C)CO)C(=O)c2cc(NS(=O)(=O)c3cccs3)ccc2O[C@H]1CN(C)S(=O)(=O)c1cccs1,0
COc1ccc(C(=O)Nc2ccc3c(c2)OC[C@@H](C)N(Cc2cocn2)C[C@@H](C)[C@@H](OC)CN(C)C3=O)cc1,0
NC(=O)C1CCN(c2nc(-c3ccccc3N)cs2)CC1,1
Cc1cc2c(=Cc3ccc(N(C)C)cc3)c3ccccc3n2[n+]1C,49*
O=C(COc1ccc(Cl)cc1)NCCCNC(=O)c1cnccn1,34*
C[C@@H]1CCCCO[C@H](CN(C)C(=O)c2ccccc2)[C@@H](C)CN([C@@H](C)CO)C(=O)c2cc(NC(=O)c3ccncc3)ccc2O1,0
CO[C@@H]1CN(C)C(=O)c2ccc(NC(=O)Nc3c(C)noc3C)cc2OC[C@H](C)NC[C@H]1C,0
COc1ccc(/C=N/n2c(C)nc3ccccc3c2=O)cc1,31*
Cc1cc(/C=C(\C#N)C(=O)NCc2ccccc2)c(C)[nH]1,0
O=C(Nc1ccc(CN2CCOCC2)cc1)c1ccc(N2CCCC2)c([N+](=O)[O-])c1,0
NC(=O)C1CCN(c2nc(-c3cccc(Cl)c3)cs2)CC1,0
C[C@H]1CCCCO[C@H](CN(C)C(=O)Nc2ccccc2)[C@@H](C)CN([C@@H](C)CO)C(=O)c2cc(NS(=O)(=O)c3ccc(F)cc3)ccc2O1,0
SMILES,E-sel inducer
CCN1/C(=C/C=C/c2oc3ccc(-c4ccccc4)cc3[n+]2CC)Oc2ccc(-c3ccccc3)cc21,218*
O=C1[C@@H]2C(c3cccnc3)=NO[C@@H]2C(=O)N1c1ccc(Br)cc1,0
C[C@@H]1CN([C@@H](C)CO)C(=O)c2cc(C#Cc3cccnc3)cnc2O[C@@H]1CN(C)C,0
O=C(Nc1nc(-c2ccccc2)cs1)c1ccc2c(=O)n3c(nc2c1)CCCCC3,0
COc1ccc(NC(=O)N(C)C[C@@H]2Oc3ccc(NC(=O)c4ccncc4)cc3CC(=O)N([C@@H](C)CO)C[C@H]2C)cc1,72*
C[C@H]1CN([C@@H](C)CO)C(=O)c2cc(NS(=O)(=O)c3cccs3)ccc2O[C@H]1CN(C)S(C)(=O)=O,449*
C[C@H](CO)N1C[C@H](C)[C@H](CN(C)Cc2ccncc2)Oc2ccc(NC(=O)NC3CCCCC3)cc2C1=O,0
Cc1ccc(C(=O)NNC(=O)CSc2nnc(CNc3ccc(F)cc3)n2C)cc1,236*
C[C@@H]1CN([C@H](C)CO)C(=O)Cc2cc(NC(=O)CCC(F)(F)F)ccc2O[C@@H]1CN(C)S(=O)(=O)c1cn(C)cn1,-13
